{"source": "ChEMBL document CHEMBL3352753", "about": "“Novel strategy to boost oral anticoagulant activity of blood coagulation enzyme inhibitors based on biotransformation into hydrophilic conjugates” (Bioorg Med Chem, 2014)", "key": {"[1]": {"target": "Coagulation factor X (Homo sapiens, UniProt P00742)", "sequence (P00742 41-179 limits assumed)": "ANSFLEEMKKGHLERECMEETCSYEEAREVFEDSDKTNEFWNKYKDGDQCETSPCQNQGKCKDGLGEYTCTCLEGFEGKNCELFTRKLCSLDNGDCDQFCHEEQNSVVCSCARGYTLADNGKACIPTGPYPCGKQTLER", "sequence (P00742 235-488 limits assumed)": "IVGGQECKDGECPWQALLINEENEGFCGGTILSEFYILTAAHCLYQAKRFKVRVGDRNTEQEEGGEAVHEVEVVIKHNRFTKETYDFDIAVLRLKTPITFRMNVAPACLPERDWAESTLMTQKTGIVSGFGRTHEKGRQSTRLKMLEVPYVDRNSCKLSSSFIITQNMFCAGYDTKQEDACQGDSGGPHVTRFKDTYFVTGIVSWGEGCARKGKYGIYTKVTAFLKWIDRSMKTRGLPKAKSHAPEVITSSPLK", "assay": "Inhibition of purified factor 10a (unknown origin) using chromogenic substrate S-2222 by spectrophotometry", "how_it_was_run": "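Chromogenic assay with S-2222 substrate in 0.05 M Tris-HCl pH 8.4 or 0.15 M NaCl. Reaction started by adding enzyme, and A405 read continuously at 37 °C. IC50 taken from a plot of logit residual activity against log inhibitor concentration. Mean of three separate determinations.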"}, "[2]": {"target": "Prothrombin (Homo sapiens, UniProt P00734)", "assay": "Inhibition of purified thrombin (unknown origin) using chromogenic substrate S-2238 by spectrophotometry", "how_it_was_run": "(§1)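 Chromogenic amidolysis started by adding enzyme, with A405 monitored continuously at 37 °C. Thrombin was 0.20 U/mL final with S-2238. Trypsin was 1.0 U/mL final with S-2222. Hydrolysis rate recorded as mOD/min.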"}, "[3]": {"assay": "Lipophilicity, logD of the compound", "format": "physicochemical", "conditions": "octanol/water"}, "[4]": {"test_system": "Plasma", "assay": "Drug level in cynomolgus monkey plasma treated with 4'-Bromo-2'-[(5-chloro-2-pyridyl)carbamoyl]-6'-hydroxyl-1-isopropylpiperidine-4-carboxanilide hydrochloride at 10 mg/kg, po as single bolus dose measured after 1 to 24 hrs post dose", "format": "ADME, organism-based, Macaca fascicularis", "parameters": "dose 10 mg/kg, route oral", "conditions": "in vivo", "how_it_was_run": "(§2)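 Male cynomolgus monkeys (4.0–4.5 kg, n = 3), fasted, given 10 mg/kg orally as a suspension in 0.5% methylcellulose. Blood sampled at 1, 2, 4, 6, 8, 12 and 24 h and spun to plasma. Samples underwent solid-phase extraction, were dried, reconstituted in mobile phase and measured by LC–MS/MS for parent and glucuronide, with an internal standard. Dose and concentrations expressed as free form. LOQ 10 ng/mL.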"}, "[5]": {"test_system": "Plasma", "assay": "Anticoagulant activity in cynomolgus monkey plasma assessed as concentration required to double prothrombin time by coagulometry", "format": "functional, Macaca fascicularis", "how_it_was_run": "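Citrated cynomolgus monkey blood spun at 3000 rpm for 10 min to give platelet-poor plasma, stored at −40 °C. Prothrombin time measured by coagulometer at 37 °C with thromboplastin, compared against a distilled water control. CT2 (concentration doubling clotting time) estimated from each individual concentration–response curve. Mean of three separate determinations.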"}, "[6]": {"test_system": "Cynomolgus monkey", "assay": "Ex vivo anticoagulant activity in cynomolgus monkey plasma at 0.1 mg/kg, iv as single bolus dose measured after 5 mins post dose", "format": "functional, organism-based", "parameters": "dose 0.1 mg/kg", "conditions": "Macaca fascicularis", "how_it_was_run": "(§3)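 Cynomolgus monkeys (n = 3) received a single intravenous bolus. Citrated blood was taken 5 min later and platelet-poor plasma prepared by centrifugation. PT expressed relative to normal cynomolgus monkey plasma, as mean + SD.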"}, "[7]": {"target": "Trypsin (Homo sapiens, UniProt P07477+P07478+P35030)", "assay": "Inhibition of purified trypsin (unknown origin) using chromogenic substrate S-2222 by spectrophotometry", "format": "protein assay", "how_it_was_run": "as §1"}, "[8]": {"test_system": "Cynomolgus monkey", "assay": "Ex vivo anticoagulant activity in cynomolgus monkey plasma at 1 mg/kg, iv as single bolus dose measured after 5 mins post dose", "format": "functional, organism-based", "parameters": "dose 1 mg/kg", "conditions": "Macaca fascicularis", "how_it_was_run": "as §3"}, "[9]": {"assay": "Permeability of the compound at pH 6.5 after 2 hrs by PAMPA", "format": "ADME", "conditions": "read-out: permeability", "how_it_was_run": "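PAMPA in a filter-plate sandwich. Sample was 50 µM final, in buffer with 10% DMSO, filtered before use. Donor was pH 6.5 and acceptor pH 7.4. Plates incubated 2 h at 25 °C in humid air. Donor and acceptor contents quantified by UV spectrum (270–400 nm) against reference standards. n = 2.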"}, "[10]": {"test_system": "Cynomolgus monkey", "assay": "Ex vivo anticoagulant activity in cynomolgus monkey plasma at 1 to 10 mg/kg, po as single bolus dose measured after 5 mins post dose", "format": "functional, organism-based", "conditions": "Macaca fascicularis"}, "[11]": {"test_system": "Cynomolgus monkey", "assay": "Ex vivo anticoagulant activity in cynomolgus monkey plasma at 1 mg/kg, po as single bolus dose measured after 5 mins post dose", "format": "functional, organism-based", "parameters": "dose 1 mg/kg", "conditions": "Macaca fascicularis"}, "[12]": {"test_system": "Plasma", "assay": "Drug metabolism in cynomolgus monkey plasma assessed as formation of glucuronide metabolite at 10 mg/kg, po as single bolus dose measured after 1 to 24 hrs post dose", "format": "ADME, organism-based, Macaca fascicularis", "parameters": "dose 10 mg/kg, route oral", "conditions": "in vivo", "how_it_was_run": "as §2"}}, "note": "Calls of active or inactive are those of the source. The rule behind the calls is not given here."}
{"smiles": "CC(C)N1CCC(C(=O)Nc2c(O[C@@H]3O[C@H](C(=O)O)[C@@H](O)[C@H](O)[C@H]3O)cc(Cl)cc2C(=O)Nc2ccc(Cl)cn2)CC1", "values": [{"measurement": "IC50", "setting": "[1]", "value": 15, "unit": "nM"}]}
{"smiles": "CC(C)N1CCC(C(=O)Nc2c(O[C@@H]3O[C@H](C(=O)O)[C@@H](O)[C@H](O)[C@H]3O)cc(Br)cc2C(=O)Nc2ccc(Cl)cn2)CC1", "values": [{"measurement": "IC50", "setting": "[1]", "value": 4.9, "unit": "nM"}, {"measurement": "IC50", "setting": "[2]", "value": "> 100000", "unit": "nM"}, {"measurement": "logD", "setting": "[3]", "value": -1.1}, {"measurement": "Drug metabolism", "setting": "[4]", "value": "metabolite_detected"}, {"measurement": "2PT", "setting": "[5]", "value": 0.28, "unit": "µM"}, {"measurement": "Activity", "setting": "[6]", "value": "Active"}, {"measurement": "IC50", "setting": "[7]", "value": "> 100000", "unit": "nM"}]}
{"smiles": "CC(C)N1CCC(C(=O)Nc2ccc(Cl)cc2C(=O)Nc2ccc(Cl)cn2)CC1", "values": [{"measurement": "IC50", "setting": "[1]", "value": 5.8, "unit": "nM"}, {"measurement": "Activity", "setting": "[8]", "value": "Active"}, {"measurement": "Papp at 2 h", "setting": "[9]", "value": "> 30", "unit": "×10⁻⁶ cm/s"}, {"measurement": "Activity", "setting": "[10]", "value": "Active"}, {"measurement": "logD", "setting": "[3]", "value": 1.8}, {"measurement": "2PT", "setting": "[5]", "value": 0.22, "unit": "µM"}]}
{"smiles": "CC(C)N1CCC(C(=O)Nc2c(O)cc(Cl)cc2C(=O)Nc2ccc(Cl)cn2)CC1", "values": [{"measurement": "IC50", "setting": "[1]", "value": 8.2, "unit": "nM"}]}
{"smiles": "CC(C)N1CCC(C(=O)Nc2c(O)cc(Br)cc2C(=O)Nc2ccc(Cl)cn2)CC1", "values": [{"measurement": "IC50", "setting": "[1]", "value": 4, "unit": "nM"}, {"measurement": "Activity", "setting": "[11]", "value": "Active"}, {"measurement": "IC50", "setting": "[2]", "value": "> 100000", "unit": "nM"}, {"measurement": "Papp at 2 h", "setting": "[9]", "value": "> 30", "unit": "×10⁻⁶ cm/s"}, {"measurement": "2PT", "setting": "[5]", "value": 0.31, "unit": "µM"}, {"measurement": "Drug metabolism", "setting": "[12]", "value": "metabolite_detected"}, {"measurement": "IC50", "setting": "[7]", "value": "> 100000", "unit": "nM"}]}
